Test results from ChEMBL document CHEMBL4041520, “Novel pyrimidine-2,4-dione-1,2,3-triazole and furo[2,3-d]pyrimidine-2-one-1,2,3-triazole hybrids as potential anti-cancer agents: Synthesis, computational and X-ray analysis and biological evaluation” (Eur J Med Chem, 2017).
Activity calls are given as the source filed them. The rule behind the calls is not given here.

How the values were obtained:
[1] = tested on: A549; test: Antiproliferative activity against human A549 cells after 72 hrs by MTT assay; type: functional, cell-based; settings: A549, 72 h
Summary of the method: (§1)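 Monolayers grown in DMEM with 10% FBS and 2 mM L-glutamine at 37 °C, 5% CO2. Cells seeded at 5000 per well on day 0. Compounds added in five 10-fold dilutions (0.01–100 µM), DMSO ≤0.1%, for 72 h. MTT absorbance converted to percentage growth versus untreated wells. IC50 by linear regression of the dose-response curve; highest concentration reported when not reached. Quadruplicate points, three experiments.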

[2] = tested on: HepG2; test: Antiproliferative activity against human HepG2 cells after 72 hrs by MTT assay; type: functional, cell-based; settings: HepG2, 72 h; summary of the method: as §1
[3] = tested on: CFPAC-1; test: Antiproliferative activity against human CFPAC-1 cells after 72 hrs by MTT assay; type: functional, cell-based; settings: CFPAC-1, 72 h; summary of the method: as §1
[4] = tested on: HeLa; test: Antiproliferative activity against human HeLa cells after 72 hrs by MTT assay; type: functional, cell-based; summary of the method: as §1
[5] = tested on: SW-620; test: Antiproliferative activity against human SW620 cells after 72 hrs by MTT assay; type: functional, cell-based; settings: SW-620, 72 h; summary of the method: as §1
[6] = tested on: NIH3T3; test: Antiproliferative activity against mouse NIH/3T3 cells after 72 hrs by MTT assay; type: cell-based; settings: NIH3T3, 72 h; summary of the method: as §1
[7] = target: Wee1-like protein kinase (Homo sapiens) (UniProt P30291); test: Inhibition of Wee-1 kinase phosphorylation in human HepG2 cells at 2 times antiproliferative IC50 after 48 hrs by Western blot method; type: cell-based
Wee1-like protein kinase (Homo sapiens), sequence (P30291 whole entry, looked up): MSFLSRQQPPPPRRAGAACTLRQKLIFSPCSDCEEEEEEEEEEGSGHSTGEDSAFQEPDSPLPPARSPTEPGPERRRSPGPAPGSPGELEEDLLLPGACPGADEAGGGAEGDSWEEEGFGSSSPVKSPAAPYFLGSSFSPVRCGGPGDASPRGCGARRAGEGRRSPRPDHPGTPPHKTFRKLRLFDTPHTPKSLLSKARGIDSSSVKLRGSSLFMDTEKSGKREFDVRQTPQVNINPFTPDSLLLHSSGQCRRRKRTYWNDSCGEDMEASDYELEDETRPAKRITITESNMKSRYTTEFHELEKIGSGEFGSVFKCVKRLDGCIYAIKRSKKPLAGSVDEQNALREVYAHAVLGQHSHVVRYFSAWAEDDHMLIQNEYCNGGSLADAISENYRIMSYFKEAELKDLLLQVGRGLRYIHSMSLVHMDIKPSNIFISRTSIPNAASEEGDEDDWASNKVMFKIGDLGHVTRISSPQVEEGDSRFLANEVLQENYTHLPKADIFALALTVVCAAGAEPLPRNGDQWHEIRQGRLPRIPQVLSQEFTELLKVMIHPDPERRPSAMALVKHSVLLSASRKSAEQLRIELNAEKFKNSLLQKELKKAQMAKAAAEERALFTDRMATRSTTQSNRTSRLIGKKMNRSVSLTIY
Summary of the method: (§2)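 Cells seeded at 200000 per well and treated at 2× IC50 for 48 h. Lysed in RIPA buffer with protease inhibitors. 50 µg protein run on 12% Tris-glycine gels and transferred to PVDF. Blocked in 4% BSA/TBST, probed overnight at 4 °C with anti-p-SK1, ASAH1 or p-Wee1, then HRP secondary. Chemiluminescent detection; densitometry normalized to alpha-tubulin. Two independent experiments, mean ± SD.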

[8] = target: Wee1-like protein kinase (Homo sapiens) (UniProt P30291); test: Inhibition of Wee-1 kinase in human HepG2 cells assessed as reduction in SK1 phosphorylation at 2 times antiproliferative IC50 after 48 hrs by Western blot method; type: cell-based; summary of the method: as §2
[9] = target: Wee1-like protein kinase (Homo sapiens) (UniProt P30291); test: Inhibition of Wee-1 kinase in human HepG2 cells assessed as downregulation of ASAH at 2 times antiproliferative IC50 after 48 hrs by Western blot method; type: cell-based; summary of the method: as §2
[10] = tested on: HepG2; test: Induction of apoptosis in human HepG2 cells assessed as late apoptotic cells at 2 times antiproliferative IC50 after 48 hrs by Annexin-V FITC/propidium iodide staining based fluorescence microscopic method relative to control; type: functional
Summary of the method: (§3)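 Cells seeded in 8-well chamber slides and exposed to compound at 2× IC50 for 48 h. After washing in incubation buffer, Annexin-V-FITC labelling for 15 min at room temperature. Cells fixed with 20% glycerol; PI used as nuclear stain. Scored by fluorescence microscopy as viable (PI-/AnnV-), early apoptotic (PI-/AnnV+), late apoptotic/primary necrotic (PI+/AnnV+) or secondary necrotic (PI+) percentages.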

[11] = tested on: HepG2; test: Induction of apoptosis in human HepG2 cells assessed as viable cells at 2 times antiproliferative IC50 after 48 hrs by Annexin-V FITC/propidium iodide staining based fluorescence microscopic method (reference value: 94.2%); type: functional; summary of the method: as §3
[12] = tested on: HepG2; test: Induction of apoptosis in human HepG2 cells assessed as early apoptotic cells at 2 times antiproliferative IC50 after 48 hrs by Annexin-V FITC/propidium iodide staining based fluorescence microscopic method (reference value: 0.6%); type: functional; summary of the method: as §3
[13] = tested on: HepG2; test: Induction of apoptosis in human HepG2 cells assessed as secondary necrotic cells at 2 times antiproliferative IC50 after 48 hrs by Annexin-V FITC/propidium iodide staining based fluorescence microscopic method (reference value: 5.2%); type: functional; summary of the method: as §3
[14] = Mitochondrial toxicity in human HepG2 cells grown in presence of glucose; type: cell-based
[15] = Mitochondrial toxicity in human HepG2 cells grown in presence of galactose; type: cell-based
Summary of the method: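 HepG2 kept for more than 5 passages in glucose-free DMEM with 10 mM galactose, 2 mM glutamine, 5 mM HEPES, 10% FBS and 1 mM sodium pyruvate.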

[16] = target: Wee1-like protein kinase (Homo sapiens) (UniProt P30291); test: Inhibition of Wee-1 kinase phosphorylation in human HeLa cells at 2 times antiproliferative IC50 after 48 hrs by Western blot method; type: cell-based; summary of the method: as §2
[17] = target: Wee1-like protein kinase (Homo sapiens) (UniProt P30291); test: Inhibition of Wee-1 kinase in human HeLa cells assessed as reduction in SK1 phosphorylation at 2 times antiproliferative IC50 after 48 hrs by Western blot method; type: cell-based; summary of the method: as §2
[18] = target: Wee1-like protein kinase (Homo sapiens) (UniProt P30291); test: Inhibition of Wee-1 kinase in human HeLa cells assessed as downregulation of ASAH at 2 times antiproliferative IC50 after 48 hrs by Western blot method; type: cell-based; summary of the method: as §2
[19] = tested on: HeLa; test: Induction of apoptosis in human HeLa cells assessed as late apoptotic cells at 2 times antiproliferative IC50 after 48 hrs by Annexin-V FITC/propidium iodide staining based fluorescence microscopic method (reference value: 2.3%); type: functional; summary of the method: as §3
[20] = tested on: HeLa; test: Induction of apoptosis in human HeLa cells assessed as viable cells at 2 times antiproliferative IC50 after 48 hrs by Annexin-V FITC/propidium iodide staining based fluorescence microscopic method (reference value: 75%); type: functional; summary of the method: as §3
[21] = tested on: HeLa; test: Induction of apoptosis in human HeLa cells assessed as early apoptotic cells at 2 times antiproliferative IC50 after 48 hrs by Annexin-V FITC/propidium iodide staining based fluorescence microscopic method (reference value: 20.4%); type: functional; summary of the method: as §3
[22] = tested on: HeLa; test: Induction of apoptosis in human HeLa cells assessed as secondary necrotic cells at 2 times antiproliferative IC50 after 48 hrs by Annexin-V FITC/propidium iodide staining based fluorescence microscopic method (reference value: 2.3%); type: functional; summary of the method: as §3
[23] = tested on: WI-38; test: Antiproliferative activity against human WI38 cells after 72 hrs by MTT assay; type: cell-based; settings: WI-38, 72 h; summary of the method: as §1

Compound	IC50 [1] [µM]	IC50 [2] [µM]	IC50 [3] [µM]	IC50 [4] [µM]	IC50 [5] [µM]	IC50 [6] [µM]	IC50 [23] [µM]	also measured
O=c1[nH]c(=O)n(Cc2cn(-c3ccccc3F)nn2)cc1Br	> 100	> 100	> 100	93.9	≥ 100	59.3	–	–
O=c1c(Br)cn(Cc2cn(-c3ccc(Cl)cc3)nn2)c(=O)n1Cc1cn(-c2ccc(Cl)cc2)nn1	7.41	3.62	5.92	6.13	5.63	0.37	–	inhibition [7]: Active; inhibition [8]: Active; inhibition [9]: Active; Activity [10]: 0%; Activity [11]: 50%; Activity [12]: 34.8%; Activity [13]: 15.2%; IC50 [14]: 3.82 µM; IC50 [15]: 7.1 µM
O=c1[nH]c(=O)n(Cc2cn(-c3ccc(Cl)cc3)nn2)cc1Br	40.9	19.1	39.5	33.3	> 100	6.7	–	–
O=c1c(Br)cn(Cc2cn(-c3ccccc3F)nn2)c(=O)n1Cc1cn(-c2ccccc2F)nn1	5.33	7.11	4.53	1.64	7.86	0.59	–	inhibition [16]: inactive; inhibition [17]: inactive; inhibition [18]: inactive; Activity [19]: 1.8%; Activity [20]: 71.3%; Activity [21]: 23.9%; Activity [22]: 3%; IC50 [14]: 7.11 µM; IC50 [15]: 4.67 µM
C#CCn1c(=O)c(I)cn(Cc2cn(-c3ccc(Cl)cc3)nn2)c1=O	4.69	13.1	5.53	4.74	18.3	–	0.04	–
O=c1c(Br)cn(Cc2cn(-c3cc(Cl)cc(Cl)c3)nn2)c(=O)n1Cc1cn(-c2cc(Cl)cc(Cl)c2)nn1	95.8	42.7	> 100	> 100	> 100	4.3	–	–
O=c1nc2oc(CCCCl)c(C#CCCCCl)c2cn1Cc1cn(-c2ccc(F)cc2)nn1	39.4	36.9	95.8	41.8	69.6	–	0.07	–
O=c1nc2oc(C3CC3)cc2cn1Cc1cn(-c2ccc(Cl)cc2)nn1	61	> 100	> 100	> 100	> 100	–	> 100	–
O=c1[nH]c(=O)n(Cc2cn(-c3ccc(F)cc3)nn2)cc1Br	64	68.9	> 100	72.9	> 100	50.8	–	–
O=c1nc2oc(C3CC3)cc2cn1Cc1cn(Cc2ccccc2)nn1	45	49.1	48.5	50	54.7	–	29.7	–
O=c1c(I)cn(Cc2cn(-c3ccc(F)cc3)nn2)c(=O)n1Cc1cn(-c2ccc(F)cc2)nn1	78.7	53.5	51.2	41.9	94.8	–	< 0.01	–
O=c1[nH]c(=O)n(Cc2cn(-c3cc(Cl)cc(Cl)c3)nn2)cc1Br	80.7	7.66	5.51	8.42	9.87	1.16	–	–
O=c1nc2oc(CCCCl)c(C#CCCCCl)c2cn1Cc1cn(-c2ccc(Cl)cc2)nn1	> 100	72.5	> 100	> 100	> 100	–	> 100	–
O=c1nc2oc(CCCCl)cc2cn1Cc1cn(-c2ccc(Cl)cc2)nn1	52	89.8	> 100	60.2	> 100	–	72.5	–
O=c1nc2oc(C3CC3)c(C#CC3CC3)c2cn1Cc1cn(-c2ccc(Cl)cc2)nn1	39	39.2	35.4	16.1	36.9	–	3.15	–
CCCCCCC#Cc1c(CCCCCC)oc2nc(=O)n(Cc3cn(Cc4ccccc4)nn3)cc12	21.9	25.8	27.3	23.4	32.6	–	23.4	–
O=c1c(I)cn(Cc2cn(-c3ccc(Cl)cc3)nn2)c(=O)n1Cc1cn(-c2ccc(Cl)cc2)nn1	71.1	> 100	> 100	96.5	> 100	–	0.03	–
O=c1c(I)cn(Cc2cn(Cc3ccccc3)nn2)c(=O)n1Cc1cn(Cc2ccccc2)nn1	41.3	5.77	> 100	15.1	> 100	–	< 0.01	–
O=c1[nH]c(=O)n(Cc2cn(-c3ccc(F)cc3)nn2)cc1I	78.8	> 100	83.7	7.2	> 100	–	3.78	–
O=c1c(Br)cn(Cc2cn(-c3ccc(F)cc3)nn2)c(=O)n1Cc1cn(-c2ccc(F)cc2)nn1	25.4	4.47	6.87	12.6	9.82	0.07	–	inhibition [7]: Active; inhibition [8]: inactive; inhibition [9]: inactive; Activity [10]: 0%; Activity [11]: 72.9%; Activity [12]: 26.6%; Activity [13]: 0.5%; IC50 [14]: 4.78 µM; IC50 [15]: 4.57 µM
CCCCCCC#Cc1c(CCCCCC)oc2nc(=O)n(Cc3cn(-c4ccc(F)cc4)nn3)cc12	> 100	> 100	> 100	> 100	> 100	–	> 100	–
O=c1[nH]c(=O)n(Cc2cn(Cc3ccccc3)nn2)cc1I	> 100	> 100	> 100	> 100	> 100	–	55.2	–
